Results as given in ChEMBL document CHEMBL4330087, “Synthesis, antimicrobial activity, attenuation of aminoglycoside resistance in MRSA, and ribosomal A-site binding of pyrene-neomycin conjugates” (Eur J Med Chem, 2019).
Activity calls are given as the source filed them. The calls are words filed in the database; no cut-off is given here.

Tests used:
[1] = test system: Staphylococcus aureus; assay: Antibacterial activity against methicillin-resistant Staphylococcus aureus A960649 at 6.25 uM after 15 to 20 hrs by CLSI protocol based microdilution assay relative to control; assay type: functional
Procedure, shortened: (§1)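 Exponential-phase cultures were exposed to 6.25 μM compound in duplicate with neomycin as reference, at 37 °C in a humidified incubator for 15-20 h. Broth and culture controls received sterile water with 1% DMSO. Percent growth inhibition was calculated against the growth and background controls.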

[2] = test system: Enterococcus faecium; assay: Antibacterial activity against NEO-intermediate sensitive Enterococcus faecium BM4105-RF at 6.25 uM after 15 to 20 hrs by CLSI protocol based microdilution assay relative to control; assay type: functional
Procedure, shortened: (§2)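 Single-concentration screen at 6.25 μM against exponential-phase cultures, in duplicate, with NEO as reference. Enterococcus was grown in BHI broth, M. smegmatis in TS broth with 0.05% Tween 80, and all other strains in TS broth. The 1% DMSO water vehicle was added to broth (background) and culture (growth control). Incubation was 37 °C, humidified, 15-20 h. Result is percent growth inhibition.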

[3] = Inhibition of APH(2\")-1a (unknown origin)
[4] = test system: Enterococcus faecalis; assay: Antibacterial activity against NEO-intermediate sensitive Enterococcus faecalis ATCC 29212 at 6.25 uM after 15 to 20 hrs by CLSI protocol based microdilution assay relative to control; assay type: functional; procedure, shortened: as §2
[5] = test system: Ribosomal RNA A-site; assay: Displacement of F-NEO from Escherichia coli rRNA-A site after 10 to 20 mins by fluorescence assay; assay type: nucleic-acid assay
Procedure, shortened: (§3)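 A 100 nM F-NEO:A-site RNA complex in 10 mM HEPES, 50 mM NaCl, 0.04 mM EDTA, pH 7.0 was titrated with 2-fold dilutions of ligand from 20 to 0.009 μM, or from 60 or 40 μM for weaker ligands. Incubated 10-20 min at room temperature, fluorescence read at ex 485/em 525 nm. IC50 from dose-response curve fit.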

[6] = test system: Listeria monocytogenes; assay: Antibacterial activity against NEO-sensitive Listeria monocytogenes ATCC 19115 at 6.25 uM after 15 to 20 hrs by CLSI protocol based microdilution assay relative to control; assay type: functional; procedure, shortened: as §2
[7] = test system: Staphylococcus aureus; assay: Antibacterial activity against methicillin-resistant Staphylococcus aureus SU-5 at 6.25 uM after 15 to 20 hrs by CLSI protocol based microdilution assay relative to control; assay type: functional; procedure, shortened: as §1
[8] = test system: Acinetobacter baumannii; assay: Antibacterial activity against NEO-sensitive Acinetobacter baumannii ATCC 19606 at 6.25 uM after 15 to 20 hrs by CLSI protocol based microdilution assay relative to control; assay type: functional, ATCC 19606 = CIP 70.34 = JCM 6841; procedure, shortened: as §2
[9] = Inhibition of AAC(2')-1c (unknown origin)
[10] = test system: Pseudomonas aeruginosa; assay: Antibacterial activity against NEO-resistant Pseudomonas aeruginosa 27853 at 6.25 uM after 15 to 20 hrs by CLSI protocol based microdilution assay relative to control; assay type: functional; procedure, shortened: as §1
[11] = test system: Streptococcus pyogenes; assay: Antibacterial activity against NEO-resistant Streptococcus pyogenes C203 at 6.25 uM after 15 to 20 hrs by CLSI protocol based microdilution assay relative to control; assay type: functional; procedure, shortened: as §1
[12] = test system: Ribosomal RNA A-site; assay: Displacement of F-NEO from human mitochondrial rRNA-A site after 10 to 20 mins by fluorescence assay relative to NEO; assay type: nucleic-acid assay; parameters: concentration or dose not given beside the values
Procedure, shortened: (§4)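 100 nM F-NEO:A-site complex in 10 mM HEPES, 50 mM NaCl, 0.04 mM EDTA, pH 7.0, mixed with ligand and incubated 10-20 min at room temperature. Fluorescence read at ex 485/em 525 nm, in duplicate. Percent binding was computed from the intensities of ligand-treated complex, complex without ligand, and complex with neomycin.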

[13] = test system: Escherichia coli; assay: Antibacterial activity against NEO-sensitive Escherichia coli harboring TolC mutant at 6.25 uM after 15 to 20 hrs by CLSI protocol based microdilution assay relative to control; assay type: functional; procedure, shortened: as §1
[14] = test system: Staphylococcus epidermidis; assay: Antibacterial activity against NEO-sensitive Staphylococcus epidermidis 12384 at 6.25 uM after 15 to 20 hrs by CLSI protocol based microdilution assay relative to control; assay type: functional; procedure, shortened: as §2
[15] = test system: Staphylococcus aureus; assay: Antibacterial activity against methicillin-resistant Staphylococcus aureus 33591 at 6.25 uM after 15 to 20 hrs by CLSI protocol based microdilution assay relative to control; assay type: functional; procedure, shortened: as §1
[16] = test system: Ribosomal RNA A-site; assay: Displacement of F-NEO from Escherichia coli rRNA-A site after 10 to 20 mins by fluorescence assay relative to NEO; assay type: nucleic-acid assay; parameters: concentration or dose not given beside the values; procedure, shortened: as §4
[17] = test system: Klebsiella oxytoca; assay: Antibacterial activity against NEO-sensitive Klebsiella oxytoca HM-625 at 6.25 uM after 15 to 20 hrs by CLSI protocol based microdilution assay relative to control; assay type: functional; procedure, shortened: as §2
[18] = Antibacterial activity against NEO-sensitive Enterobacter cloacae 13047 at 6.25 uM after 15 to 20 hrs by CLSI protocol based microdilution assay relative to control; assay type: functional, Enterobacter cloacae subsp. cloacae, ATCC 13047; procedure, shortened: as §2
[19] = test system: Escherichia coli; assay: Antibacterial activity against NEO-sensitive Escherichia coli ATCC 25922 at 6.25 uM after 15 to 20 hrs by CLSI protocol based microdilution assay relative to control; assay type: functional; procedure, shortened: as §2
[20] = test system: Staphylococcus aureus; assay: Antibacterial activity against NEO-sensitive Staphylococcus aureus 25923 at 6.25 uM after 15 to 20 hrs by CLSI protocol based microdilution assay relative to control; assay type: functional; procedure, shortened: as §2
[21] = molecular target: Ribosomal RNA A-site; assay: Displacement of F-NEO from human mitochondrial rRNA-A site after 10 to 20 mins by fluorescence assay; assay type: nucleic-acid assay; procedure, shortened: as §3
[22] = molecular target: Ribosomal RNA A-site; assay: Displacement of F-NEO from human cytosolic rRNA-A site after 10 to 20 mins by fluorescence assay; assay type: nucleic-acid assay; procedure, shortened: as §3
[23] = Inhibition of AAC(6')-1e (unknown origin)
[24] = species on record: Homo sapiens; assay: Displacement of F-NEO from human mitochondrial rRNA-A site A1490G mutant after 10 to 20 mins by fluorescence assay relative to NEO; procedure, shortened: as §4
[25] = test system: Ribosomal RNA A-site; assay: Displacement of F-NEO from human cytosolic rRNA-A site after 10 to 20 mins by fluorescence assay relative to NEO; assay type: nucleic-acid assay; parameters: concentration or dose not given beside the values; procedure, shortened: as §4
[26] = test system: Mycolicibacterium smegmatis; assay: Antibacterial activity against NEO-sensitive Mycobacterium smegmatis at 6.25 uM after 15 to 20 hrs by CLSI protocol based microdilution assay relative to control; assay type: functional; procedure, shortened: as §2
[27] = Inhibition of AAC(3)-4 (unknown origin)
[28] = Inhibition of APH(3')-1a (unknown origin)
[29] = test system: Staphylococcus aureus; assay: Antibacterial activity against methicillin-resistant Staphylococcus aureus M0602 at 6.25 uM after 15 to 20 hrs by CLSI protocol based microdilution assay relative to control; assay type: functional; procedure, shortened: as §1
[30] = test system: Staphylococcus aureus; assay: Antibacterial activity against NEO-sensitive Staphylococcus aureus harboring NorA mutant at 6.25 uM after 15 to 20 hrs by CLSI protocol based microdilution assay relative to control; assay type: functional; procedure, shortened: as §1
[31] = Inhibition of Eis (unknown origin)
[32] = species on record: Homo sapiens; assay: Displacement of F-NEO from human mitochondrial rRNA-A site C1410U mutant after 10 to 20 mins by fluorescence assay relative to NEO; parameters: concentration or dose not given beside the values; procedure, shortened: as §4

Row | Compound | Activity [1] [%] | Activity [2] [%] | inhibition [3] | Activity [4] [%] | IC50 [5] [nM] | Activity [6] | Activity [7] | Activity [8] [%] | inhibition [9] | Activity [10] [%] | Activity [11] | inhibition [12] [%] | Activity [13] | Activity [14] [%] | Activity [15] [%] | inhibition [16] [%] | Activity [17] [%] | Activity [18] [%] | Activity [19] [%] | Activity [20] [%] | other results
1 | NC[C@@H]1O[C@H](O[C@H]2[C@@H](O)[C@H](O[C@@H]3[C@@H](O)[C@H](N)C[C@H](N)[C@H]3O[C@H]3O[C@H](CN)[C@@H](O)[C@H](O)[C@H]3N)O[C@@H]2CNC(=O)Cc2ccc3ccc4cccc5ccc2c3c45)[C@H](N)[C@@H](O)[C@@H]1O | 15 | 0 | Active | 12 | 303 | inactive | inactive | 6 | Active | 19 | inactive | 47 | inactive | 15 | 27 | 33 | 5 | 0 | 7 | 30 | IC50 [21]: 339 nM; IC50 [22]: 375 nM; inhibition [23]: Active; inhibition [24]: 22%; inhibition [25]: 38%; Activity [26]: 38%; inhibition [27]: Active; inhibition [28]: Active; Activity [29]: inactive; Activity [30]: inactive; inhibition [31]: Active; inhibition [32]: 73%
2 | NC[C@@H]1O[C@H](O[C@H]2[C@@H](O)[C@H](O[C@@H]3[C@@H](O)[C@H](N)C[C@H](N)[C@H]3O[C@H]3O[C@H](CN)[C@@H](O)[C@H](O)[C@H]3N)O[C@@H]2CSCCNC(=O)CCCc2ccc3ccc4cccc5ccc2c3c45)[C@H](N)[C@@H](O)[C@@H]1O | 30 | 0 | inactive | 18 | 148 | 49% | 34% | 10 | inactive | 7 | 20% | 74 | 100% | 82 | 20 | 78 | 13 | 0 | 7 | 36 | IC50 [21]: 168 nM; IC50 [22]: 175 nM; inhibition [23]: inactive; inhibition [24]: 58%; inhibition [25]: 66%; Activity [26]: 41%; inhibition [27]: inactive; inhibition [28]: inactive; Activity [29]: 32%; Activity [30]: 53%; inhibition [31]: inactive; inhibition [32]: 92%
3 | NC[C@@H]1O[C@H](O[C@H]2[C@@H](O)[C@H](O[C@@H]3[C@@H](O)[C@H](N)C[C@H](N)[C@H]3O[C@H]3O[C@H](CN)[C@@H](O)[C@H](O)[C@H]3N)O[C@@H]2CSCCNC(=O)CCc2ccc3ccc4cccc5ccc2c3c45)[C@H](N)[C@@H](O)[C@@H]1O | 19 | 26 | Active | 10 | 191 | inactive | inactive | 8 | Active | 10 | 35% | 88 | inactive | 56 | 16 | 88 | 14 | 0 | 0 | 29 | IC50 [21]: 211 nM; IC50 [22]: 204 nM; inhibition [23]: Active; inhibition [24]: 65%; inhibition [25]: 91%; Activity [26]: 29%; inhibition [27]: Active; inhibition [28]: Active; Activity [29]: inactive; Activity [30]: inactive; inhibition [31]: Active; inhibition [32]: 86%
